Here are results for two compounds from ChEMBL document CHEMBL1681763, “Synthesis and biological evaluation of L-valine-amidoximeesters as double prodrugs of amidines” (Bioorg Med Chem, 2011).

Data set [1] in a line: Stability in pig liver microsomes assessed as conversion of prodrug into pentamidine per mg protein. The data set is classed as ADME, Sus scrofa, Microsome. In outline: (§1)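 Human or porcine liver/kidney subcellular fractions (microsomes, mitochondria, 9000g supernatant, cytosol); 0.3 mg protein with 1 mM prodrug in 100 mM potassium phosphate pH 6.3, preincubated 5 min at 37 °C aerobically, started with NADH (1 mM final); protein removed by centrifugation, supernatant analysed by HPLC; turnover as mean ± SD of two independent experiments measured twice.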
A general note: Microsomes from liver hold many membrane-bound enzymes, among them those of drug oxidation.

The subject of data set [2] is Liver. Description: Stability in human liver 9000g supernatant assessed as conversion of prodrug into pentamidine per mg protein. The data set is classed as ADME, tissue-based. The procedure, abridged:
as §1

Data set [3] is described as follows: Stability in human liver mitochondria assessed as conversion of prodrug into pentamidine per mg protein. The data set is classed as ADME. The procedure, abridged: as §1
The test system of data set [4] is Liver microsomes. Description: Stability in human liver microsomes assessed as conversion of prodrug into pentamidine per mg protein. The data set is classed as ADME, Microsome. In outline: as §1
A short description of data set [5]: Stability of the compound at pH 2. The data set is classed as physicochemical. Conditions: buffer. The procedure, abridged:
(§2)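 Chemical stability: prodrug at 100 µM in 100 mM potassium phosphate buffer pH 2.0, 6.3 or 7.4 at 37 °C; remaining prodrug and hydrolysis products followed by HPLC.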

Data set [6] in a line: Stability in human kidney mitochondria assessed as conversion of prodrug into pentamidine per mg protein. The data set is classed as ADME. The procedure, abridged: as §1
Data set [7] is described as follows: Stability in human kidney microsomes assessed as conversion of prodrug into pentamidine per mg protein. The data set is classed as ADME, Microsome. The procedure, abridged: as §1
The nature of data set [8]: Activation of prodrug into pentamidine per mg of recombinant hmARC2 in 20 mM MES buffer of pH 6.0 for 30 mins. In outline:
(§3)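 Recombinant human mARC1 or mARC2 (76 pmol) incubated with 0.5 mM prodrug, 1 mM NADH, 2 U pig liver carboxylesterase, 76 pmol cytochrome b5 and 7.6 pmol NADH cytochrome b5 reductase in 20 mM MES pH 6.0; amidine formed quantified by HPLC; turnover rates as mean ± SD of three incubations.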

The nature of data set [9]: Stability of the compound at pH 6.3. The data set is classed as physicochemical. Conditions: buffer. The procedure, abridged:
as §2

In data set [10] the target is T1, Mitochondrial amidoxime-reducing component 1 (Homo sapiens) (UniProt Q5VT66).
T1 sequence (whole entry): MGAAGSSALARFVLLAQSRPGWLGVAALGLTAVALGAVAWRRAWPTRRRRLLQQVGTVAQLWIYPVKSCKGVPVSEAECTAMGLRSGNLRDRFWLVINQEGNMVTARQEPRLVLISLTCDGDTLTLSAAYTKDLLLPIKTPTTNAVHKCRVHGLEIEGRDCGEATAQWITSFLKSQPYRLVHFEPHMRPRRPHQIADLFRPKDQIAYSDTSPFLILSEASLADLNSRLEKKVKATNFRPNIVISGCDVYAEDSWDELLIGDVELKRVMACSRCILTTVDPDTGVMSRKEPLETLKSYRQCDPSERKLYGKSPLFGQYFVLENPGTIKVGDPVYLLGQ
As to the kind of experiment: Activation of prodrug into pentamidine per mg of recombinant hmARC1 in 20 mM MES buffer of pH 6.0 for 30 mins. In outline:
as §3

A short description of data set [11]: Stability of the compound in presence of 0.5 U esterase/250 uL. Conditions: isolated protein. The data set is classed as ADME. The procedure, abridged:
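Prodrugs incubated with pig liver carboxylesterase (0.5 U/250 µL) in 100 mM potassium buffer pH 7.4; hydrolysis followed by HPLC.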

The nature of data set [12]: Stability in pig kidney 9000g supernatant assessed as conversion of prodrug into pentamidine per mg protein. The data set is classed as ADME, tissue-based, Sus scrofa. In outline: as §1
Data set [13] can be described thus: Stability in pig kidney mitochondria assessed as conversion of prodrug into pentamidine per mg protein. The data set is classed as ADME, Sus scrofa. In outline: as §1
Data set [14] in a line: Stability in pig liver mitochondria assessed as conversion of prodrug into pentamidine per mg protein. The data set is classed as ADME, Sus scrofa. The procedure, abridged:
as §1

Data set [15] is described as follows: Stability in pig liver 9000g supernatant assessed as conversion of prodrug into pentamidine per mg protein. The data set is classed as ADME, tissue-based, Sus scrofa. In outline: as §1
Data set [16] in a line: Stability of the compound at pH 7.4. The data set is classed as physicochemical. The settings on record: buffer. In outline: as §2
The nature of data set [17]: Stability in pig kidney microsomes assessed as conversion of prodrug into pentamidine per mg protein. The data set is classed as ADME, Sus scrofa, Microsome. In outline: as §1
Data set [18] in a line: Stability in pig liver mitochondria assessed as conversion of prodrug into benzamidine per mg protein. The data set is classed as ADME, Sus scrofa. In outline: as §1
A short description of data set [19]: Stability in human liver mitochondria assessed as conversion of prodrug into benzamidine per mg protein. The data set is classed as ADME. In outline:
as §1

A short description of data set [20]: Stability in pig hepatocytes assessed as conversion of prodrug into benzamidoxime per mg protein. The data set is classed as ADME, cell-based, Sus scrofa, Hepatocyte.
The subject of data set [21] is Rattus norvegicus. Description: Cmax in Wistar rat assessed as benzamidine at 50 mg/kg, po. The data set is classed as ADME, organism-based. Also noted: dose 50 mg/kg, route oral. The settings on record: in vivo. The procedure, abridged:
(§4)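 Male Wistar rats (initial weight 230 g) fitted with carotid artery and jugular vein cannulas, fasted 16 h; prodrug 50 mg/kg by oral gavage in 100 mM phosphate buffer pH 6.3 (n = 3); reference benzamidine 10 mg/kg iv in water for injection; blood at 30–480 min (oral) or 10–360 min (iv); plasma benzamidine by HPLC.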

Data set [22] has as its system Rattus norvegicus. As to the kind of experiment: Tmax in Wistar rat assessed as benzamidine at 50 mg/kg, po. Conditions: in vivo. The data set is classed as ADME, organism-based. The arrangement: dose 50 mg/kg, route oral. In outline: as §4
The nature of data set [23]: Stability in pig liver 9000g supernatant assessed as conversion of prodrug into benzamidine per mg protein. The data set is classed as ADME, tissue-based, Sus scrofa. In outline: as §1
The test system of data set [24] is Rattus norvegicus. Description: Volume of distribution in Wistar rat assessed as benzamidine at 50 mg/kg, po. The data set is classed as ADME, organism-based. Also noted: dose 50 mg/kg, route oral. Conditions: in vivo. The procedure, abridged: as §4
Data set [25] is described as follows: Stability in pig kidney mitochondria assessed as conversion of prodrug into benzamidine per mg protein. The data set is classed as ADME, Sus scrofa. In outline:
as §1

Data set [26] in a line: Stability in human kidney mitochondria assessed as conversion of prodrug into benzamidine per mg protein. The data set is classed as ADME. In outline: as §1
A short description of data set [27]: Stability in pig liver cytosol assessed as conversion of prodrug into benzamidine per mg protein in potassium phosphate buffer of pH 6.3. The data set is classed as ADME, tissue-based, Sus scrofa. The procedure, abridged: as §1
Data set [28] is described as follows: Stability in pig liver microsomes assessed as conversion of prodrug into benzamidine per mg protein. The data set is classed as ADME, Sus scrofa, Microsome. In outline:
as §1

For data set [29], the system named is Rattus norvegicus. Description: Mean residence time in Wistar rat assessed as benzamidine at 50 mg/kg, po. The data set is classed as ADME, organism-based. The arrangement: dose 50 mg/kg, route oral. The settings on record: in vivo. The procedure, abridged: as §4
The nature of data set [30]: Stability in pig kidney 9000g supernatant assessed as conversion of prodrug into benzamidine per mg protein. The data set is classed as ADME, tissue-based, Sus scrofa. In outline: as §1
Data set [31] deals with T1, Mitochondrial amidoxime-reducing component 1 (Homo sapiens). Description: Activation of prodrug into benzamidine per mg of recombinant hmARC1 in 20 mM MES buffer of pH 6.0 for 30 mins. The procedure, abridged:
as §3

Data set [32] relates to Rattus norvegicus. As to the kind of experiment: Oral bioavailability in Wistar rat assessed as benzamidine at 50 mg/kg. The data set is classed as ADME, organism-based. Conditions: in vivo. In outline:
as §4

Data set [33] in a line: Stability in human kidney microsomes assessed as conversion of prodrug into benzamidine per mg protein. The data set is classed as ADME, Microsome. The procedure, abridged: as §1
Data set [34] can be described thus: Stability of the compound assessed as conversion to benzamidoxime at pH 2. The data set is classed as physicochemical. Conditions: buffer. In outline: as §2
For data set [35], the system named is Rattus norvegicus. As to the kind of experiment: Half life in Wistar rat assessed as benzamidine at 50 mg/kg, po. The arrangement: dose 50 mg/kg, route oral. The data set is classed as ADME, organism-based. Conditions: in vivo. The procedure, abridged:
as §4

The nature of data set [36]: Activation of prodrug into benzamidine per mg of recombinant hmARC2 in 20 mM MES buffer of pH 6.0 for 30 mins. The procedure, abridged:
as §3

Data set [37] concerns Liver. As to the kind of experiment: Stability in human liver 9000g supernatant assessed as conversion of prodrug into benzamidine per mg protein. The data set is classed as ADME, tissue-based. In outline:
as §1

Data set [38] can be described thus: Stability in pig kidney microsomes assessed as conversion of prodrug into benzamidine per mg protein. The data set is classed as ADME, Sus scrofa, Microsome. In outline: as §1
In data set [39] the test system is Liver microsomes. As to the kind of experiment: Stability in human liver microsomes assessed as conversion of prodrug into benzamidine per mg protein. The data set is classed as ADME, Microsome. In outline: as §1
Data set [40] in a line: Stability in pig hepatocytes assessed as conversion of prodrug into benzamidine per mg protein. The data set is classed as ADME, cell-based, Sus scrofa, Hepatocyte.
Data set [41] has as its system Rattus norvegicus. Description: Clearance in Wistar rat assessed as benzamidine at 50 mg/kg, po. Conditions: in vivo. The arrangement: dose 50 mg/kg, route oral. The data set is classed as ADME, organism-based. The procedure, abridged:
as §4

With `CC(C)[C@H](N)C(=O)O/N=C(\N)c1ccc(OCCCCCOc2ccc(/C(N)=N/OC(=O)[C@@H](N)C(C)C)cc2)cc1`, the Stability in data set [1] is 0.5 nmol/min/mg; with Liver [2], 0.2 nmol/min/mg; in data set [3], 0.2 nmol/min; in the data set on Liver microsomes [4] it was 0.3 nmol/min/mg; in [5], “Stable”; in data set [6], 0.4 nmol/min/mg. Further, the Stability in [7] is 0.3 nmol/min/mg; in data set [8] it was 10.9 nmol/min/mg; in data set [9], “Stable”; in [10], 48.8 nmol/min; in [11], “Unstable”; in [12], 0.2 nmol/min/mg. Moreover, the Stability is 0.8 nmol/min/mg in data set [13]; 1 nmol/min in data set [14]; 0.4 nmol/min/mg in data set [15]; “Stable” in [16]; 0.7 nmol/min/mg in data set [17].

In the case of `CC(C)[C@H](N)C(=O)O/N=C(\N)c1ccccc1`, the Stability in data set [18] is 8.6 nmol/min/mg; in data set [19], 1.8 nmol/min/mg; in data set [20], 650 pmol/min; in [23] it was 3.4 nmol/min/mg; in data set [25], 8.8 nmol/min/mg; in data set [26], 2 nmol/min/mg. Further, the Stability in [27] is 1.2 nmol/min; in data set [28], 7 nmol/min/mg; in [30], 5.6 nmol/min; in data set [31], 67.4 nmol/min/mg; in data set [33], 1.3 nmol/min; in data set [9], “Stable”. Further, the Stability entry in [11] was “Unstable”; in [34], “Unstable”; in data set [36] it was 43.7 nmol/min; with Liver [37] it was 0.2 nmol/min/mg; in [16], “Stable”; in data set [38] it was 10.4 nmol/min/mg. Besides, the figures for the Stability (with Liver microsomes [39]; in data set [40]) were 0.9 nmol/min/mg and 175 pmol/min, respectively. Moreover, the Cmax (as a rule, the peak of the concentration-time curve) in the data set with Rattus norvegicus [21] stood at 23.3 µM. In addition, the time of peak concentration (Tmax) (as a rule, the time at which the peak concentration occurs) in the data set on Rattus norvegicus [22] came out at 0.833 h. Moreover, the Vd with Rattus norvegicus [24] was 12.84 L/kg. Also, in the data set with Rattus norvegicus [29], the MRT (in general, a mean duration of stay, worked out from the concentration-time curve) amounted to 4.323 h. Also, in the data set with Rattus norvegicus [32], the F turned out to be 87.7%. Also, the t1/2 in the data set on Rattus norvegicus [35] turned out to be 2.922 h. Besides, the CL in the data set on Rattus norvegicus [41] came out at 50 mL/min/kg.
